Experiment: Toxicity liver stage against HepG2, at 10uM
Format: cell-based
Set-up: test concentration 10 uM, cell line HepG2-A16-CD81EGFP
Conditions: human, HepG2-A16-CD81EGFP cells; read-out: INHIBITION
In short: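 Uninfected HepG2-A16-CD81EGFP cells, 3 × 10^3 per well, 1536-well, plated on prespotted compound at 10 μM final, parasite-free screening media added to match infected plates; puromycin 10 μM positive, DMSO 0.5% negative; run in parallel with 48 h PbLuc assay at 37 °C, 5% CO2; viability by CellTiter-Glo luminescence, normalized to controls.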

Row | SMILES | cytotoxicity at 10 µM [%]
1 | CCN1CC(COc2ccc(OC)cc2)Oc2ccncc2S1(=O)=O (stereo not given) | -7.6
2 | COc1ccc(-c2noc([C@@H](C)NC(=O)NC(C)(C)C)c2C(=O)O)cc1 | -1.63
3 | CSc1ccc(CN(C)C(=O)c2cc3c([nH]c2=O)CCCC3=O)cc1 | -1.25
4 | O=C(CCOCC(F)(F)F)N1CCCC(n2ccnc2)C1 (stereo not given) | -8.14
5 | Cc1cc(-c2nnc(SCC(=O)O)n2C(C)c2ccccc2)nn1C (stereo not given) | -1.1
6 | CC(=O)c1cccc(-n2nc(C(C)=O)c(C(C)=O)c2C)c1 | 4.45
7 | O=C(c1cscn1)N1C[C@H]2CN(Cc3nccs3)C[C@H]2C1 | -65.4
8 | COCc1cc(N(C)Cc2ncnn2C)nc(C(C)(C)C)n1 | 6.39
9 | Cc1cnc(N2CCOC(C(=O)NCc3ccccc3)C2)s1 (stereo not given) | -2.84
10 | Cc1c(C(=O)N2CCCC2c2cnn(C)c2)cnn1-c1ccccc1 (stereo not given) | -23.7
11 | Cc1cc(NC(=O)c2nc(N3CCCC3)ncc2Cl)ccc1Br | -7.2
12 | c1cnc(N2CCO[C@H]3CN(CC4CCC4)C[C@H]32)cn1 | -102
13 | COC(=O)NCC(=O)N1CCC(c2cc3ccccc3[nH]2)CC1 | -8.55
14 | CNC(=O)C1CCCCN1C(=O)Cc1csc(-c2ccc(C)o2)n1 (stereo not given) | 8.61
15 | COc1ccc(C2(C(=O)N3CC[C@@]4(O)CCNC[C@H]4C3)CCCC2)cc1 | 6.03
16 | CC(=O)N1CCCC1CCc1ccc(Cl)nn1 (stereo not given) | 3.39
17 | O=C(c1cccc(C2CCNC2)c1)N1CCC(c2ccncc2)CC1 (stereo not given) | -1.12
18 | CN(C)c1ccc(C(=O)N2CCCN(Cc3cnn(C)c3)CC2)nn1 | -5.28
19 | O=C(NCC(O)c1ccccc1)Nc1cccs1 (stereo not given) | 8.25
20 | COC(=O)c1cc(CN2CCN(c3ncccc3C)CC2)ccc1O | -0.503
21 | Cc1nccn1CCC1CCN(C(=O)C2CC3(CCNCC3)CN2)CC1 (stereo not given) | -1.64
22 | Cn1cc(C2CCCN2CCCn2c(=O)oc3ccccc32)cn1 (stereo not given) | 5.63
23 | CC(C)c1nc(C2CCCN2C(=O)c2ccc(N(C)C)nn2)no1 (stereo not given) | -8.11

Row | SMILES | cytotoxicity at 10 µM [%]
24 | CC(=O)N1CC(C(=O)Nc2cccc(OC(F)F)c2)C1 | 1.22
25 | COc1ccc(C(=O)N2CCC(Nc3cccnn3)CC2)c(F)c1 | -8.96
26 | O=C(NCCCn1cncn1)N1CCCCCC1 | -7.1
27 | O=C(C1=CCCC1)N1C[C@@H]2COC[C@]2(COCc2ccncc2)C1 | -96.4
28 | CC(C)N1CCCCC1c1cncc(Cl)n1 (stereo not given) | 8.41
29 | Cc1nc(N2CCN(C)CC2)ncc1C(=O)N1CC[C@](C)(O)[C@H](C)C1 | 1.88
30 | Cc1nc(CCNCc2c(C)nn(C)c2N2CCOCC2)cs1 | -11.5
31 | CC(C)c1ccccc1NC(=O)N1C[C@H]2CC[C@@H](C1)N(C)C2=O | -3
32 | COC[C@@]12CCO[C@@H]1CCN(C(=O)C1CCOCC1)C2 | -106
33 | Cc1nc[nH]c1-c1nccn1CCCN(C)C | 5.05
34 | CC(C)CCNc1c(C#N)c2c(c3nncn13)CN(C)CC2 | 9.26
35 | Cc1cc(NC(=O)N2CCOC(C(N)=O)C2)ccc1Br (stereo not given) | -154
36 | COc1cc(C(C)NCc2cscn2)ccc1SC(F)F (stereo not given) | 0.762
37 | Cn1cc(CN2CC[C@H](O)[C@@H](n3ccc(=O)[nH]c3=O)CC2)cn1 | 20.4
38 | COCCN1CCc2cc(C(=O)NC(C)C)c(NCC3CC3)nc2CC1 | 3.22
39 | Cc1nc(O)c2nnn(C[C@H]3CCCN3C(=O)C3CCCC3)c2n1 | -26.9
40 | COCc1n[nH]c2c1CN(Cc1ccccn1)C2 | -102
41 | Cc1cccc(CN2C(=O)CCC23CCN(C(=O)N2CCCC2)CC3)n1 | 4.56
42 | CN1CCC2(CC1)CCN(C(=O)c1onc3ccccc13)C2 | -9.14
43 | Cc1cnn(CC2CCCCN2CC(=O)Nc2nncs2)c1 (stereo not given) | -0.208
44 | N#CCCN(Cc1cccnc1)C(=O)c1ccc(-n2cnnn2)cc1 | 4.59
45 | O=C([C@H]1C[C@@H]2CCN(c3cccc(F)c3)C[C@H]2O1)N1CCCCO1 | 1.67

— ChEMBL document CHEMBL4513216, “Probing the Open Global Health Chemical Diversity Library for Multistage-Active Starting Points for Next-Generation Antimalarials” (ACS Infect Dis, 2020)
